For 24 compounds, IC50, inhibition and Activity results are on record in ChEMBL document CHEMBL2146407, “Development of erlotinib derivatives as CIP2A-ablating agents independent of EGFR activity” (Bioorg Med Chem, 2012).

Each structure is given as a SMILES string. Activity calls are given as the source filed them. The rule behind the calls is not given here.

Assay [1] relates to SK-HEP1. In words: Cytotoxicity against human SKHEP1 cells assessed as growth inhibition after 48 hrs by MTT assay. The format is functional, cell-based. The settings on record: SK-HEP1, 48 h. A digest of the protocol: (§1)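 MTT read-out in SK-Hep-1 cells kept in DMEM with 10% FBS, penicillin/streptomycin and amphotericin B at 37 °C under 5% CO2. Reduced dye solubilized in DMSO and absorbance read at 570 nm. The concentration giving 50% growth inhibition was interpolated from dose–response curves.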
For orientation: Formazan colour is commonly taken as a measure of viable cells.

Assay [2] deals with SK-HEP1. In words: Inhibition of CIP2A expression in human SKHEP1 cells at 20 uM after 24 hrs by Western blot analysis. The format is functional, cell-based. The method in brief: (§2)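 SK-Hep-1 cells (3 × 10^5 per 60 mm dish) were treated 24 h, in the primary screen at 20 μM. Lysates were loaded at 40 μg per lane and blotted for CIP2A against actin.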
In general terms: Immunoblotting shows a protein as a band on a membrane.

Assay [3] concerns SK-HEP1. Put plainly: Cytotoxicity against human SKHEP1 cells assessed as cell death after 48 hrs by MTT assay. It is filed as functional, cell-based. As to conditions: SK-HEP1, 48 h. A digest of the protocol:
as §1

Assay [4] has as its system SK-HEP1. Put plainly: Cytotoxicity against human SKHEP1 cells assessed as cell death after 24 hrs by MTT assay.
In assay [5] the test system is SK-HEP1. Put plainly: Induction of apoptosis in human SKHEP1 cells assessed as DNA fragmentation at 5 uM after 24 hrs by ELISA. The format is functional, cell-based. A digest of the protocol:
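DNA fragmentation was measured in SK-Hep-1 cells after 24 h of exposure, using a cell death ELISA kit.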
For orientation: An ELISA detects its analyte on a solid surface through an enzyme-linked reagent.

Assay [6] relates to SK-HEP1. Put plainly: Inhibition of CIP2A expression in human SKHEP1 cells after 24 hrs by Western blot analysis. It is filed as functional, cell-based. The method in brief:
as §2

Assay [7] concerns the target Protein CIP2A (Homo sapiens) (UniProt Q8TCG1). In words: Inhibition of CIP2A-mediated PP2A-dependent AKT phosphorylation in human SKHEP1 cells at 5 uM after 30 hrs by Western blot analysis. The format is cell-based. As to conditions: SK-HEP1. The method in brief:
(§3)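 SK-Hep-1 cells (3 × 10^5 per 60 mm dish) were exposed to 5 μM for 30 h. Lysates were loaded at 40 μg per lane and immunoblotted for CIP2A, phospho-Akt, PARP and actin.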

Assay [8] addresses T1, Epidermal growth factor receptor (Homo sapiens, UniProt P00533). In words: Inhibition of EGFR phosphorylation in human PC9 cells at 2 uM after 24 hrs by Western blot analysis. It is filed as cell-based. As to conditions: PC-9. A digest of the protocol:
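PC9 cells (3 × 10^5 per 60 mm dish), grown in DMEM with 10% FBS at 37 °C and 5% CO2, were treated 24 h at 2 μM. Lysates were loaded at 40 μg per lane and immunoblotted for EGFR phosphorylation.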

Assay [9] relates to SK-HEP1. Put plainly: Induction of apoptosis in human SKHEP1 cells assessed as accumulation at sub-G1 phase at 5 uM after 24 hrs by propidium iodide staining based flow cytometry. It is filed as functional, cell-based. The method in brief: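 SK-Hep-1 cells were treated 24 h at 5 μM, then trypsinized, pelleted, washed in PBS and stained with propidium iodide. Apoptotic cells were counted by flow cytometry as the sub-G1 fraction. Mean of n = 3 with SD; P <0.05 taken as significant.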

The target of assay [10] is Protein CIP2A (Homo sapiens) (UniProt Q8TCG1). In words: Inhibition of CIP2A-mediated PP2A-dependent AKT phosphorylation in human SKHEP1 cells at 5 uM after 30 hrs by Western blot analysis in presence of okadaic acid. As to conditions: SK-HEP1. The format is cell-based.
For assay [11] the target is unchanged. Put plainly: Inhibition of CIP2A in human SKHEP1 cells at 5 uM after 30 hrs by Western blot analysis. It is filed as cell-based. The settings on record: SK-HEP1. The method in brief:
as §3

Assay [12] deals with SK-HEP1. In words: Induction of apoptosis in human SKHEP1 cells assessed as increase in PARP cleavage at 5 uM after 30 hrs by Western blot analysis. The format is functional, cell-based. The method in brief: as §3
The target in assay [13] is T1, Epidermal growth factor receptor. Put plainly: Inhibition of EGFR phosphorylation in human PC9 cells after 24 hrs by Western blot analysis. The format is cell-based, PC-9.

T1 sequence (P00533 whole entry): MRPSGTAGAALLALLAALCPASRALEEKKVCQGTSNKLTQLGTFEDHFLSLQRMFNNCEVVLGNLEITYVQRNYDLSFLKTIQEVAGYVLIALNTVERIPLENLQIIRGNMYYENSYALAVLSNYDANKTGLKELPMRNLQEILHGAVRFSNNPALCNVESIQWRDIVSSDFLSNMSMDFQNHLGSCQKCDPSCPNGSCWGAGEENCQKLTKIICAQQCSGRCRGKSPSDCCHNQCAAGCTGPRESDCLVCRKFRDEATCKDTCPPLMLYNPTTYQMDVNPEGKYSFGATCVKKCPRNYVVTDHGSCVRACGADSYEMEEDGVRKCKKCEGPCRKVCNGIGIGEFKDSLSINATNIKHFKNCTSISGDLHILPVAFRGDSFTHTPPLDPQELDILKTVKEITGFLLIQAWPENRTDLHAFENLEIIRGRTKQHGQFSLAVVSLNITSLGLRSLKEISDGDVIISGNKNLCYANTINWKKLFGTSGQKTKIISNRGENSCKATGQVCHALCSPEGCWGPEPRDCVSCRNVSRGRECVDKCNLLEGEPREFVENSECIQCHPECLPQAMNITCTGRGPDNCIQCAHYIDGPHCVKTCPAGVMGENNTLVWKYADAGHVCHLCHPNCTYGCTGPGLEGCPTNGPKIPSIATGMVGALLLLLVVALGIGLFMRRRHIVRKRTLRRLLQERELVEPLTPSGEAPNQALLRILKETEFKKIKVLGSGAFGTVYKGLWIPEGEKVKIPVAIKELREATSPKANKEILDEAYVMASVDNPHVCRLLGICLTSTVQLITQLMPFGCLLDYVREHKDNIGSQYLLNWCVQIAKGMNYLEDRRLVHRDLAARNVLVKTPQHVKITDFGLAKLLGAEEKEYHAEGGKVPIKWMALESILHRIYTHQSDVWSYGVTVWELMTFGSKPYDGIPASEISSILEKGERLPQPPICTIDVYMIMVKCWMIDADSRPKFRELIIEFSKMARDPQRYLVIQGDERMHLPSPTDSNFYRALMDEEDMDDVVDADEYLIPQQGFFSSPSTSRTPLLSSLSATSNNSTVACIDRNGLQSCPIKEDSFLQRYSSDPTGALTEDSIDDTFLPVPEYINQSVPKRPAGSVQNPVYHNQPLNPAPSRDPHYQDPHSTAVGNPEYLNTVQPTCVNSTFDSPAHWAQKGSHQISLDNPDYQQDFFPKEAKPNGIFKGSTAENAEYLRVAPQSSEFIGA

`C#Cc1cccc(Nc2nc(Nc3ccc(Oc4ccc(C#N)cc4)cc3)nc3cc(OC)c(OC)cc23)c1`: in the assay on SK-HEP1 [1], the IC50 (usually the concentration that gives 50% inhibition) worked out at 14.5 µM. Besides, the inhibition result with SK-HEP1 [2] is “Active”.
With `COc1cc2nc(Cl)nc(Nc3ccc(Oc4ccccc4)cc3)c2cc1OC`, in the assay on SK-HEP1 [3], the IC50 amounted to 15.3 µM.
For the compound `Clc1nccc(Nc2ccc(Oc3ccccc3)cc2)n1`, the IC50 with SK-HEP1 [3] is > 40 µM. Also, the inhibition result in the assay on SK-HEP1 [2] was “inactive”.
As to `C#Cc1cccc(Nc2nc(Nc3cccc(Oc4ccc(C#N)cc4)c3)nc3cc(OC)c(OC)cc23)c1`, the IC50 in the assay with SK-HEP1 [1] turned out to be 3.9 µM. Also, the inhibition entry in the assay with SK-HEP1 [2] is “Active”.
`C#Cc1cccc(Nc2nc(Nc3ccc(Oc4ccccc4)cc3)nc3cc(OC)c(OC)cc23)c1`: the Activity result with SK-HEP1 [4] was “Dose-dependent effect”. The IC50 with SK-HEP1 [1] came out at 2.8 µM. In addition, the outcome in the assay with SK-HEP1 [5], in the assay with SK-HEP1 [9] and in the assay on SK-HEP1 [12] was Active. In addition, in the assay with SK-HEP1 [6], the inhibition entry is “Dose-dependent effect”. Moreover, the inhibition result (in assay [7]; in the assay with SK-HEP1 [2]; in assay [11]) was “Active” throughout. In addition, the inhibition result in assay [8] and in assay [10] was “inactive” each time.
Consider `COc1cc2nc(Cl)nc(Nc3cccc(Oc4ccc(C#N)cc4)c3)c2cc1OC`, for which the IC50 with SK-HEP1 [3] was > 40 µM.
Regarding `Clc1cccc(Nc2ccnc(Cl)n2)c1`, in the assay with SK-HEP1 [3], the IC50 was > 40 µM. Besides, the inhibition entry in the assay on SK-HEP1 [2] is “inactive”.
For `C#Cc1cccc(Nc2nc(NCc3ccccc3)nc3cc(OC)c(OC)cc23)c1`, the IC50 with SK-HEP1 [1] is 2.8 µM. For the same compound, the result with SK-HEP1 [5], in the assay with SK-HEP1 [9] and in the assay on SK-HEP1 [12] was Active. Further, the inhibition result (in [7]; in the assay on SK-HEP1 [2]; in assay [11]) was “Active” each time. Also, the inhibition result in assay [8] was “inactive”.
With `COc1cc2nc(Cl)nc(NCc3ccccc3)c2cc1OC`, the IC50 in the assay with SK-HEP1 [3] stood at 19.8 µM.
Regarding `Clc1nccc(NCc2ccccc2)n1`, the IC50 with SK-HEP1 [3] is > 40 µM. Further, in the assay with SK-HEP1 [2], the inhibition result is “inactive”.
`C#Cc1cccc(Nc2ccnc(Cl)n2)c1`: the IC50 with SK-HEP1 [3] was > 40 µM. For the same compound, the inhibition entry in the assay on SK-HEP1 [2] is “inactive”.
Turning to `FC(F)(F)c1cc(Nc2ccnc(Nc3ccc(Cl)c(C(F)(F)F)c3)n2)ccc1Cl`, in the assay on SK-HEP1 [3], the IC50 stood at 13.8 µM. For the same compound, in the assay with SK-HEP1 [2], the inhibition result was “Active”.
For the compound `COc1cc2nc(Cl)nc(Nc3cccc(O)c3)c2cc1OC`, the inhibition result in [7] and in [11] was “inactive” throughout. Besides, the half-maximal inhibitory concentration (IC50) in the assay with SK-HEP1 [3] was > 40 µM. The result in the assay with SK-HEP1 [12] was inactive.
With `COc1cc2nc(Cl)nc(Nc3cc(C)ccc3F)c2cc1OC`, the IC50 in the assay with SK-HEP1 [3] is > 40 µM.
With `C#Cc1cccc(Nc2nc(Nc3cc(C)ccc3F)nc3cc(OC)c(OC)cc23)c1`, the IC50 in the assay on SK-HEP1 [1] stood at 4.5 µM. Also, in the assay with SK-HEP1 [2], the inhibition entry is “Active”.
With `C#Cc1cccc(Nc2nc(Cl)nc3cc(OC)c(OC)cc23)c1`, the concentration for half-maximal inhibition (IC50) in assay [13] was > 8 µM.
Turning to `COc1cc2nc(Cl)nc(Nc3ccc(O)c(C)c3)c2cc1OC`, in the assay with SK-HEP1 [3], the 50% inhibitory concentration (IC50) was > 40 µM.
`C#Cc1cccc(N(C)c2nc(Cl)nc3cc(OC)c(OC)cc23)c1`: in the assay on SK-HEP1 [3], the IC50 came to 12.3 µM.
Turning to `C#Cc1cccc(Nc2nc(Nc3cccc(Cl)c3)nc3cc(OC)c(OC)cc23)c1`, the IC50 in the assay on SK-HEP1 [1] was 7.1 µM. Also, the inhibition entry in the assay on SK-HEP1 [2] is “Active”.
For `COc1cc2nc(Cl)nc(Nc3cccc(Cl)c3)c2cc1OC`, the IC50 in the assay with SK-HEP1 [3] turned out to be 16.5 µM.
Turning to `C#Cc1cccc(Nc2ccnc(Nc3cccc(C#C)c3)n2)c1`, the IC50 with SK-HEP1 [3] turned out to be 3.7 µM. Besides, the inhibition result with SK-HEP1 [2] is “Active”.
Take `C#Cc1cccc(Nc2nc(Nc3ccc(Cl)c(C(F)(F)F)c3)nc3cc(OC)c(OC)cc23)c1`: in the assay on SK-HEP1 [1], the concentration for half-maximal inhibition (IC50) stood at 6.8 µM. For the same compound, the inhibition result in the assay on SK-HEP1 [2] was “Active”.
As for `COc1cc2nc(Cl)nc(Nc3ccc(Cl)c(C(F)(F)F)c3)c2cc1OC`, the 50% inhibitory concentration (IC50) with SK-HEP1 [3] was 8.8 µM.
For the compound `FC(F)(F)c1cc(Nc2ccnc(Cl)n2)ccc1Cl`, the half-inhibitory concentration (IC50) in the assay on SK-HEP1 [3] is > 40 µM. The inhibition result with SK-HEP1 [2] is “inactive”.
